Source: PubChem
In the library only some 1.9% were active in any assay of this set; here they are far more common.
Tb hexokinase – T. brucei hexokinase 1 inhibition; recombinant TbHK1, G6PDH-coupled NADH A340; inhibition, % at 10 µM; hit rate 0.11% among 220,000; AID 1430;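 active = inhibition of 50% or more in the single-dose primary screen; inactive = inhibition below 50%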
RanGTP-Impb inh – inhibitors of RanGTP-importin-beta interaction, primary screen, biochemical, FRET, CFP-Ran, YFP-importin-beta, homogeneous; cell-free CFP-Ran/YFP-importin-beta FRET ratio; inhibition, % (concentration not given with the values); hit rate 1.1% among 300,000;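 active = more than half of the replicate wells show a fall in the fluorescence ratio signal beyond about 16%, limit read from the data, passing the limit was not always enough; inconclusive = exactly half of the replicate wells pass the set limit; inactive = fewer than half of replicates pass the limit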;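 also: 0% = DMSO wells and 100% = Ran loaded with GDP instead of GTP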
Runt-CBFb FRET – inhibitors of human RUNX1 Runt domain binding to CBFb | Q01196+Q13951 | Cerulean-Runt/Venus-CBFb FRET ratio 530/480, 1 h | inhibition, % at 20 µM | hit rate 0.46% among 220,000;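 active = inhibition over about 50% at 20 µM in the single-dose screen, limit read from the data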;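 also: 0% = DMSO wells and 100% = excess unlabeled CBFb competitor control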
Target sequence (Q01196 whole entry, looked up, the tested form may be a part): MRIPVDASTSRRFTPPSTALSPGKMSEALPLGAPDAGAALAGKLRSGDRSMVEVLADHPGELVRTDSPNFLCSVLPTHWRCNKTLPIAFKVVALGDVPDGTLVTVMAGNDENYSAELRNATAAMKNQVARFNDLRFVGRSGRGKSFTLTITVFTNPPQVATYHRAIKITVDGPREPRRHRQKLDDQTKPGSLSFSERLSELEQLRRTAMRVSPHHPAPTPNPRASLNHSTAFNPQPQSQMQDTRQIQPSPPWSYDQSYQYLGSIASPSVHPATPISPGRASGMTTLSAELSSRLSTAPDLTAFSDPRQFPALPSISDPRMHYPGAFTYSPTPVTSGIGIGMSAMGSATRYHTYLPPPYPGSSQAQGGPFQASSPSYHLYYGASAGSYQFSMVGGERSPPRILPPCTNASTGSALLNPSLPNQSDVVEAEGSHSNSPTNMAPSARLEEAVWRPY
Target sequence (Q13951 whole entry, looked up, the tested form may be a part): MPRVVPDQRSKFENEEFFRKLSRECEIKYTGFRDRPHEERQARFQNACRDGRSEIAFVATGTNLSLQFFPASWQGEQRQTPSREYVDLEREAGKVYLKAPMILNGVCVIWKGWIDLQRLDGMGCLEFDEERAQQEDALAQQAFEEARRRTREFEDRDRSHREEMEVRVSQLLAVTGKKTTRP
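Assay system: Cerulean-Runt domain fusion protein, energy donor; Signal: fluorescence energy transfer, 422 nm excitation, 530/480 nm emission; Timing: 1 h compound exposure, room temperature; Control set: unlabeled CBFb; Medium: Tris buffer pH 7.5 with salts and BSA; Compound: single test concentration of 20 µM, 1% DMSO final; Probe or stimulus: Venus-CBFb 100 nM.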
Runt-SMMHC FRET – inhibitors of human RUNX1 Runt domain binding to CBFb-SMMHC | Q01196+Q13951 | Cerulean-Runt/Venus-CBFb-SMMHC FRET ratio 530/480, 1 h | inhibition, % at 20 µM | hit rate 0.74% among 220,000 | AID 1434;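 active = mean inhibition across duplicate retests at 20 µM reaching about 50%, limit read from the data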;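 also: 0% = DMSO wells and 100% = wells with excess untagged CBFb-SMMHC; inhibitors lower the FRET ratio by blocking Runt binding to CBFb-SMMHC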
Hck-Nef inh – blocks Nef-activated human Hck kinase. hit rate 0.68% among 220,000. inhibition, % at 20 µM. Recombinant Hck-YEEI plus Nef, Z-Lyte FRET kinase assay;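 active = Hck-Nef kinase inhibition above about 50%, limit read from the data; inactive = inhibition below that limit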;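 also: 0% = DMSO with Hck plus Nef and 100% = Hck alone without Nef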
Hck Nef conf – confirmation of Hck-Nef kinase inhibitors. shares compounds with Hck-Nef inh. Recombinant Hck-YEEI:Nef, Z-Lyte FRET kinase assay. calls only at 10 µM. hit rate 28% among 1,300. AID 463188;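 active = average inhibition of at least 50%, with Z-scores no higher than 3 in both the phospho-tyrosine peptide and fluorescence counterscreens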
* = called active by the depositor; i = inactive; ? = inconclusive; . = not tested or not shown; + = active, no number.

SMILES	Tb hexokinase	RanGTP-Impb inh	Runt-CBFb FRET	Runt-SMMHC FRET	Hck-Nef inh	Hck Nef conf
CC(C)CCOC(=O)C[N+](C)(C)CCOC1CC2CCC1(C)C2(C)C (centres undefined)	10	1	-3	-2	0	.
CS(=O)(=O)N1CCC(C(=O)Nc2cc(Cl)c(Cl)cc2Cl)CC1	.	3	.	.	.	.
COCCCn1c(C(=O)NCCN2CCOCC2)cc2c(=O)n3cccc(C)c3nc21	.	2	.	.	.	.
C(=C/c1nccc2c1[nH]c1ccccc12)/c1ccc2c(c1)OCO2	0	120*	26	53*	8	.
O=C(O)CSc1cc(C(=O)c2cc(F)ccc2O)cn2c(=O)c3c(-c4ccccc4)csc3nc12	-14	-10	-10	-28	52*	.
CCCCCc1nnc(NC(=O)NS(=O)(=O)c2ccc(C)cc2)s1	.	-3	.	.	.	.
O=C(Nc1cccc(NC(=O)c2ccc(Br)o2)n1)c1ccc(Br)o1	0	3	0	-3	98*	i
CC1=NNC(=O)/C1=C\c1cn(-c2ccccc2)nc1-c1ccccc1	-17	.	0	-14	181*	+
CCC(C)c1ccccc1NC(=O)COC(=O)c1ccc2c(c1)S(=O)(=O)c1ccccc1C2=O (centres undefined)	0	1	-1	4	0	.
Nc1nn2cc(-c3ccc(Br)cc3)nc2c2ccccc12	-27	-4	0	1	64*	i
COc1ccc(C(=O)Nc2cccc(/C=C/c3nc4ccccc4c(=O)[nH]3)c2)cc1	-32	0	-4	2	56*	i
Cc1ccc(/C=C2/SC(=S)N(c3ccc(S(=O)(=O)Nc4nccs4)cc3)C2=O)cc1	18	0	-3	-13	59*	i
Cc1csc(Nc2nc(N)c(C(=O)Nc3cc(Cl)ccc3F)o2)n1	.	3	.	.	.	.
CC(C)(C)SCCNC(=O)c1ccccc1	-4	4	1	1	54*	i
Cc1cc(NC(=O)c2sccc2C)n(-c2nc3ccccc3[nH]2)n1	2	3	0	-1	26	.
CS(=O)(=O)c1ccc(NC(=O)c2ccc3c(c2)S(=O)(=O)N=C2CCCCCN23)cc1	.	-3	.	.	.	.
COc1ccccc1NC(=O)CCSc1nc(C)cs1	.	4	.	.	.	.
O=C(Cn1c2ccc(F)cc2c2nc3n(c(=O)c21)CCS3)Nc1ccc(Cl)cc1F	-9	1	-1	-6	61*	i
Cc1noc(/C=C/c2ccco2)c1S(=O)(=O)N1CCC(C(=O)N2CCc3ccccc3C2)CC1	-12	2	-5	-13	51*	i
CCCn1nc(NS(C)(=O)=O)c2cc3cccc(C)c3nc21	21	1	-8	-26	3	.
O=c1cc(N2CCOCC2)[nH]c(=O)n1-c1ccc(Cl)cc1	0	11	0	1	0	.
CCN1CCN(Cc2ccc(NC(=O)c3ccc(C)c(NC(=O)c4ccc5n[nH]nc5c4)c3)cc2C(F)(F)F)CC1	8	-2	1	1	76*	+
CCC[n+]1c2ccccc2cc2ccccc21	.	155*	.	.	.	.
CC(=O)c1ccc(OCC(=O)NC(=O)NC2CCCCC2)cc1	.	0	.	.	.	.
COc1ccccc1/C=C/C=c1\sc2nc(=O)c(Cc3ccccc3)nn2c1=O	6	1	-1	-51	81*	+
SMILES	Tb hexokinase	RanGTP-Impb inh	Runt-CBFb FRET	Runt-SMMHC FRET	Hck-Nef inh	Hck Nef conf
Brc1ccc2ncc(Br)cc2c1	25	4	-2	1	2	.
COc1ccc(-n2cccc2/C=C2\C(=N)N3N=C(c4ccco4)SC3=NC2=O)cc1	-1	-4	-10	-46	93*	+
CC(C)c1nc(SCC(=O)Nc2ccc(N(C)C)cc2)c2ccccc2n1	1	-3	7	5	28	.
CCC(=O)Nc1ccc(NC(=O)CSc2nnnn2C2CCCC2)cc1C	.	-5	.	.	.	.
NC(=S)N/N=C/c1coc2ccc(Br)cc2c1=O	-7	0	3	0	73*	+
Cc1cc(-c2nc3cccnc3s2)ccc1NS(=O)(=O)c1cccs1	-16	92*	128*	107*	95*	i
CCC(C)N1CC(O)=C(c2nc3ccccc3[nH]2)C1=N (centres undefined)	26	-1	0	0	58*	+
COc1ccc(C)cc1NC(=O)NNC(=O)C(C)Oc1ccc([N+](=O)[O-])cc1 (centres undefined)	.	2	.	.	.	.
O=C1C=CC(O)(c2cc(=O)c3c(O)cc(O)cc3o2)C=C1	-16	7	9	6	53*	i
Cc1ccc(NC(=O)COC(=O)CN2C(=O)NC3(CCCC3)C2=O)cc1S(=O)(=O)N(C)C	0	1	-44	-1	26	.
COc1ccc(C=C2C(=O)c3ccccc3C2=O)cc1O	-8	0	0	0	105*	i
O=C(CCc1ccccc1)N1CCN(S(=O)(=O)c2cccs2)CC1	.	3	.	.	.	.
CC(C(=O)NCCCc1ccccc1)c1ccc([N+](=O)[O-])cc1 (centres undefined)	-4	2	0	-5	8	.
Cc1nn(CC(=O)Nc2ccc3c(c2)oc2ccccc23)c(=O)c2ccccc12	2	0	-2	1	51*	i
O=C(c1ccc(Cl)cc1[N+](=O)[O-])N(Cc1ccccc1)Cc1ccccc1	9	0	-1	0	2	.
CCNc1nc(C)c(CN(C(C)=O)c2ccccc2)nc1C#N	-4	4	32	91*	23	.
O=c1c(C(c2ccccc2)c2c(O)sc3ccccc3c2=O)c(O)sc2ccccc12	5	19*	-3	-9	68*	+
NC(=S)N/N=C/c1coc2c(ccc3ccccc32)c1=O	4	-3	0	-1	61*	+
Cc1cc(C)c2oc(C(=O)Nc3ccc(S(=O)(=O)Nc4nccs4)cc3)cc(=O)c2c1	-21	7	-4	-1	51*	i
COc1cc(C=C2C(=O)c3ccccc3C2=O)ccc1O	-11	-4	-6	-4	74*	i
CNc1ccc(Br)cc(C(=O)/C=C/c2cccc(Cl)c2Cl)c1=O	1	.	13	-15	51*	i
CCOC(=O)/C=C(\C)Sc1cc(=O)oc2ccccc12	-2	2	5	-1	-1	.
CC1CCCN(C2(O)C(=O)Nc3ccc([N+](=O)[O-])cc32)C1 (centres undefined)	.	2	.	.	.	.
CCOc1ccccc1N1CCN(C(=O)c2cc(-c3cccnc3)nc3c(Cl)cccc23)CC1	.	1	.	.	.	.
Fc1ccc(Br)cc1C1C=C(c2ccc(Br)cc2)Nc2ncnn21 (centres undefined)	-4	-19	-4	-7	0	.
